Screens from PubChem.
HIV Env fusion = inhibitors of HIV Env-mediated cell fusion; HeLa-JRFL Env/CEM21 cell fusion, luciferase; inhibition, % at 12.3 µM; 1.1% of 360,000 active;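 active means mean replicate inhibition score of at least 50 and every replicate individually at or above 50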
FN deposit inh = fibronectin deposition inhibition; AH1F fibroblasts, Alexa488-fibronectin deposition fluorescence, overnight; inhibition, % at 12.6 µM; 0.086% of 350,000 active;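 active means mean inhibition across replicates of 30% or more, regardless of how many single replicates reach that level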
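Material: AH1F fibroblast monolayer depositing Alexa488-labelled fibronectin into matrix | Input: 10000 AH1F cells/well | Medium: DMEM plus 2% serum, read in PBS | Reagent: Alexa488-fibronectin, 24 nM final in well | Compound dosing: One dose per compound, pinned | Schedule: 1 h adhesion, overnight exposure | Measured by: Fluorescence at 485 nm excitation, 525 nm emission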
ERp5 inh = inhibitors of human ERp5. inhibition, % at 9.99 µM. ERp5 insulin aggregation, absorbance 650 nm, 90 min. 0.05% of 350,000 active. AID 651711. Q15084;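 active means mean replicate inhibition above about 25%, with every replicate also reaching it, limit read from the data, passing the limit was not always enough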
GSIS activator = primary screen for activators of insulin secretion dependent on glucose, INS-1E cells, GLuc reporter luminescence; INS-1E GLuc reporter insulin secretion, 2-3 h; activation, % at 16.6 µM; 0.61% of 370,000 active; AID 743287;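 active means lowest replicate activation of at least 40%, so every replicate reaches that level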
PDI turbidity = PDI (human) enzyme inhibition. P07237. PDI insulin aggregation turbidity, A650, 90 min. inhibition, % at 10 µM. 0.052% of 350,000 active. AID 588391;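 active means mean inhibition across replicates of 30% or more, whatever share of single replicates reach that level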
Target sequence (P07237 whole entry, looked up): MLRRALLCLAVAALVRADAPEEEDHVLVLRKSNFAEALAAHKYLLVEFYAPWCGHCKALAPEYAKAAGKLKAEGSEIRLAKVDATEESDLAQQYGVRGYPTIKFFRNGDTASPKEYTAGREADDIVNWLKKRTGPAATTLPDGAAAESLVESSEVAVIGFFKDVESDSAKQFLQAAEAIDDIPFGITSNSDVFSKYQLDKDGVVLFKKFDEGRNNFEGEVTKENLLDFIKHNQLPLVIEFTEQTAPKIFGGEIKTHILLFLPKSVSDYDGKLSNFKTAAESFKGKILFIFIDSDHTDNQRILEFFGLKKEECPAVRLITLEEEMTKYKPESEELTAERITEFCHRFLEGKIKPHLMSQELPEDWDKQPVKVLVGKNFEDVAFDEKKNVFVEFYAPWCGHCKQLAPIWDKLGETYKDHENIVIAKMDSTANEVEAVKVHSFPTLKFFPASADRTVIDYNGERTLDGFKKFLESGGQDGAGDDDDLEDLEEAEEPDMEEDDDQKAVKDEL
Numbers stand for hits; 0 = inactive; - = not tested or not shown; [ ] = dose if it differs, or a comment. Most compounds without a hit are left out; they make up all but 1.4% or so of the library.

SMILES	HIV Env fusion	FN deposit inh	ERp5 inh	GSIS activator	PDI turbidity
COc1ccc(/C=N\NC(=O)c2ccccc2OC)cc1COc1ccccc1C	0	-	0	0	0
CCN(CC(O)Cn1c2ccccc2c2ccccc21)S(=O)(=O)c1ccc(F)cc1 (stereo not given)	0	-	-	0	0
CNC[C@@H]1Oc2ccc(NS(=O)(=O)c3ccc(OC)cc3)cc2C(=O)N([C@@H](C)CO)C[C@H]1C	-	0	0	0	-
O=C(C[C@@H]1CC[C@@H]2[C@H](COC[C@H](O)CN2S(=O)(=O)c2cccc(F)c2)O1)NCCCN1CCOCC1	-	0	0	0	-
COc1ccc(S(=O)(=O)N(C)C[C@@H]2OCCCC[C@H](C)Oc3ccc(NC(=O)Nc4ccc(F)cc4)cc3C(=O)N([C@H](C)CO)C[C@@H]2C)cc1	0	0	0	0	-
COc1ccc(COC(=O)C2=C(C)NC(=O)NC2c2ccc(OC)cc2)cc1 (stereo not given)	72	0	0	0	0
CCOc1ccc(/C=C/C(=O)Nc2ccc(C(N)=O)cc2)cc1OC	-	-	-	0	0
CCn1c(C)nc2cc(C(=O)NN=Cc3ccc([N+](=O)[O-])cc3)ccc21	-	31	0	0	0
Cc1ccc(Nc2ncnc3sccc23)c(C)c1	0	0	0	42.1	0
O=C(c1ccc2c(c1)OCO2)N1CCN(S(=O)(=O)c2ccccc2)CC1	0	0	0	46.2	0
COCCCNC(=S)N1CCN(c2nc(-c3ccc(F)cc3)cs2)CC1	108	0	0	0	0
O=C(CSc1nc2ccccc2c(=O)n1-c1ccccc1)N1CCc2ccccc2C1	-	-	-	0	0
O=c1[nH]c2cc([N+](=O)[O-])ccc2c2ccccc12	0	0	0	0	0
CN(C)C(=O)CSc1nnc([C@H](Cc2c[nH]c3ccccc23)NC(=O)OC(C)(C)C)o1	0	0	-	-	45.5
Cc1ccc(S(=O)(=O)Nc2ccc3c(c2)CC(=O)N([C@H](C)CO)C[C@H](C)[C@H](CN(C)S(=O)(=O)c2ccccc2)O3)cc1	80.2[16.7 µM]	0	-	0	-
COCC(=O)N1CC(=O)N2[C@H](CO)[C@H](c3ccc(Br)cc3)[C@H]2C1	-	-	0	0	-
O=C(NCC1OCCc2ccccc21)c1ccc(NC(=O)c2ccc(Cl)cc2Cl)cc1 (stereo not given)	0	0	-	267	0
O=C(Nc1ccccc1F)N1[C@@H](CO)[C@@H]2c3ccccc3NC[C@@H]21	-	-	0	0	-
COc1ccc(/C=C2\SC(=O)N(CCCC(=O)Nc3ccc(C(=O)O)cc3)C2=O)cc1	88.8	0	0	-	0
COc1ccc(C(=O)NCC2OCCc3ccccc32)cc1OC (stereo not given)	0	0	0	0	0
Cc1ccc(N(CC(=O)NCc2ccco2)S(=O)(=O)c2ccccc2)cc1	0	30	-	-	0
Cc1nnc(SCC(=O)Nc2ccccc2NC(=O)CSc2nnc(C)s2)s1	-	-	-	0	0
COc1ccccc1C(=O)N/C(=C/c1ccc(Br)cc1)C(=O)N1CCCC1	0	32	0	-	0
Cc1ccc(S(=O)(=O)Nc2ccc3c(c2)CC(=O)N([C@H](C)CO)C[C@@H](C)[C@@H](CN(C)S(=O)(=O)c2ccccc2)O3)cc1	0	0	-	0	-
COc1ccc(NC(=O)N(C)C[C@@H]2Oc3ccc(NC(=O)Nc4ccc(F)cc4)cc3CC(=O)N([C@@H](C)CO)C[C@@H]2C)cc1	0	-	78.7	0	-
SMILES	HIV Env fusion	FN deposit inh	ERp5 inh	GSIS activator	PDI turbidity
C[C@@H]1CN([C@@H](C)CO)C(=O)c2cc(NC(=O)c3ccccc3)ccc2O[C@@H](C)CCCCO[C@@H]1CN(C)C(=O)Nc1ccc(C(F)(F)F)cc1	0	-	0	0	-
CCOC(=O)C1(CCOc2ccccc2)CCN(Cc2ccc(O)c(OC)c2)CC1	0	0	0	0	0
C[C@H](CO)N1C[C@H](C)[C@H](CN(C)S(=O)(=O)c2ccccc2)Oc2ccc(NC(=O)Nc3ccc4c(c3)OCO4)cc2CC1=O	75.1[16.7 µM]	0	0	0	-
CC1CCN(S(=O)(=O)c2ccc(C(=O)OCc3ccc4c(c3)OCO4)cc2)CC1	0	0	-	142.3	0
CCOC(=O)COc1nc2c(c(-c3ccco3)c1C#N)CCc1ccccc1-2	56.7	0	0	0	0
COC(=O)[C@]12C[C@H](CC(=O)NCC34CC5CC(CC(C5)C3)C4)C(=O)N(CCC3=CCCCC3)C1=C[C@H](C(C)(C)C)O[C@@H]2C	0	0	0	0	-
C[C@H]1CCCCO[C@H](CN(C)S(=O)(=O)c2ccc(Cl)cc2)[C@@H](C)CN([C@@H](C)CO)C(=O)c2cc(NC(=O)C3CCCCC3)ccc2O1	0	0	0	0	-
C[C@@H]1CN([C@@H](C)CO)C(=O)Cc2cc(NS(=O)(=O)c3cn(C)cn3)ccc2O[C@H]1CN(C)Cc1ccc(C(=O)Nc2ccccc2N)cc1	-	0	0	0	-
